Consider six molecules from ChEMBL document CHEMBL1133492, “Design, synthesis, and biological evaluation of fluoronitrophenyl substituted folate analogues as potential inhibitors of GAR transformylase and AICAR transformylase” (Bioorg Med Chem Lett, 2000).

In test [1] the target is T1, Bifunctional purine biosynthesis protein ATIC (Homo sapiens, UniProt P31939). Nature of the test: In vitro inhibitory activity against Aminoimidazole carboxamide ribonucleotide transformylase. The essentials:
(§1)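 The AICAR Tfase assay solution was pre-incubated with inhibitor (250 µM, or 25 µM where the line states) for 12 h at room temperature. The reaction was then started by adding AICAR, and enzyme inhibition was measured.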
Target sequence in this assay (P31939 whole entry): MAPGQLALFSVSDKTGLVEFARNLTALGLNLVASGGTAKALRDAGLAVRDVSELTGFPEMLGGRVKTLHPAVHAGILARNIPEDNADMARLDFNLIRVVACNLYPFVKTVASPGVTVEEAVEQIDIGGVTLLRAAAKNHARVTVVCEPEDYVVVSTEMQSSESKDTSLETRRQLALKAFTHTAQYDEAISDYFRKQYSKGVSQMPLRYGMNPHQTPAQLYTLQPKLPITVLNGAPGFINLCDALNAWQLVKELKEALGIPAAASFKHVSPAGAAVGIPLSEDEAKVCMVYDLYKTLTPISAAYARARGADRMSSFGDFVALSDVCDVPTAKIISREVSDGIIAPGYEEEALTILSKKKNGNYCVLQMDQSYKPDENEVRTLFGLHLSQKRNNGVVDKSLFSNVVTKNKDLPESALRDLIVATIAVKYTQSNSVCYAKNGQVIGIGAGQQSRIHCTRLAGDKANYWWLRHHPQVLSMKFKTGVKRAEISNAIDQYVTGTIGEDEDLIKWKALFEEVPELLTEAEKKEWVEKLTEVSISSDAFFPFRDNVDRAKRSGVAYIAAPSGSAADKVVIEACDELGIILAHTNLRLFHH

Test [2] has as its system CCRF-CEM. Nature of the test: Cytotoxicity in the absence of hypoxanthine and presence of thymidine against CCRF-CEM cell line. Format: functional, cell-based. The note with it: Homo sapiens. An outline of the steps: (§2)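 CCRF-CEM cells were grown in purine- and pyrimidine-free medium, with thymidine and/or hypoxanthine added or omitted as each line specifies. The cytotoxic potency was reported as an IC50 (µM).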

The test system of test [3] is CCRF-CEM. Nature of the test: Cytotoxicity in the absence of thymidine and hypoxanthine against CCRF-CEM cell line. The note with it: Homo sapiens. In kind it is functional, cell-based. The essentials: as §2
For test [4], the system named is CCRF-CEM. Nature of the test: Cytotoxicity in the absence of thymidine and presence of hypoxanthine against CCRF-CEM cell line. The note with it: Homo sapiens. Format: functional, cell-based. An outline of the steps: as §2
Test [5] concerns CCRF-CEM. Nature of the test: Cytotoxicity in the presence of thymidine and hypoxanthine against CCRF-CEM cell line. Particulars: Homo sapiens. Format: functional, cell-based. The essentials: as §2
Test [6] deals with T2, Trifunctional purine biosynthetic protein adenosine-3 (Homo sapiens) (UniProt P22102).
T2 sequence (whole entry): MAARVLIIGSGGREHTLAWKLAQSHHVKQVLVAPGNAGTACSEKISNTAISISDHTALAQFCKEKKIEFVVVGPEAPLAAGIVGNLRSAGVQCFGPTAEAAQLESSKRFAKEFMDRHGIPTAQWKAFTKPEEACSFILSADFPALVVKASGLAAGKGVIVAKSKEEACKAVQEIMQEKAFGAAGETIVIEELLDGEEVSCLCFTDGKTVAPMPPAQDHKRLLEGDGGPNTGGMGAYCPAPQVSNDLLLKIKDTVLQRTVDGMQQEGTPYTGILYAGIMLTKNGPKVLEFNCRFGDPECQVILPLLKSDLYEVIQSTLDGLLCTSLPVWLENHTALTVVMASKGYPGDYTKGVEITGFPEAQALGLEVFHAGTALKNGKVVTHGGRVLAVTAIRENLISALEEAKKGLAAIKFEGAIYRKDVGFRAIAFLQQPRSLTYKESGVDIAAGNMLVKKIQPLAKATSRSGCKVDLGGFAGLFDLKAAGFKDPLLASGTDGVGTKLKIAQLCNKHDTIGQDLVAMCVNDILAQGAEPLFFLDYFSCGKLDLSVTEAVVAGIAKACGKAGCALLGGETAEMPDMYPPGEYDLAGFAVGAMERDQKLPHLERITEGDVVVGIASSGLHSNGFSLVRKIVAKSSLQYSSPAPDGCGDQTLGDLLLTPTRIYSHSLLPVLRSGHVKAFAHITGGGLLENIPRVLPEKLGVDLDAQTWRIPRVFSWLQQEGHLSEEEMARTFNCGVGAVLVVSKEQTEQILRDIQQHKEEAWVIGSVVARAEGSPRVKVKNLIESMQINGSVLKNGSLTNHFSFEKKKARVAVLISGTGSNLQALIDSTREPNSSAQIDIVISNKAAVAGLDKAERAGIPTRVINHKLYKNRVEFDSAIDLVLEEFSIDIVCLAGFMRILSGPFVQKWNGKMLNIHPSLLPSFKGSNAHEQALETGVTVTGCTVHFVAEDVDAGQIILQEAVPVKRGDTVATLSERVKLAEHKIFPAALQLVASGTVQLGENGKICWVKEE
Nature of the test: In vitro inhibitory activity against Glycinamide ribonucleotide transformylase (GAR Tfase) after 6 hr at 250 uM. In kind it is functional.

In test [7] the target is T2, Trifunctional purine biosynthetic protein adenosine-3 (Homo sapiens). Nature of the test: In vitro inhibitory activity against Glycinamide ribonucleotide transformylase (GAR Tfase) after 30 min at 250 uM; Not active.
Test [8] shares this target. Nature of the test: In vitro inhibitory activity against Glycinamide ribonucleotide transformylase (GAR Tfase) after 3 min at 250 uM; Not active.
In test [9] the target is T1, Bifunctional purine biosynthesis protein ATIC. Nature of the test: In vitro inhibitory activity against Aminoimidazole carboxamide ribonucleotide transformylase after 12 hr at 250 uM; Not active.
Target sequence in this assay (P31939 whole entry, looked up): as the sequence (P31939 whole entry) above
Test [10] has the same target. Nature of the test: In vitro inhibitory activity against Aminoimidazole carboxamide ribonucleotide transformylase pre-incubed for 12 hr at 250 uM. An outline of the steps:
as §1
Target sequence in this assay (P31939 whole entry, looked up): as the sequence (P31939 whole entry) above

Test [11] deals with T2, Trifunctional purine biosynthetic protein adenosine-3 (Homo sapiens). Nature of the test: In vitro inhibitory activity at 250 uM concentration against Glycinamide ribonucleotide transformylase (GAR Tfase) pre-incubation time (6 hr).
Test [12] shares this target. Nature of the test: (§3) In vitro inhibitory activity against Glycinamide ribonucleotide transformylase (GAR Tfase) after 6 hr at 25 uM.
The target is the same in test [13]. Described as §3. This is another data set of the same source.
Test [14] shares this target. Nature of the test: In vitro inhibitory activity against Glycinamide ribonucleotide transformylase (GAR Tfase+GAR) pre-incubation of 6 hr at 250 uM concentration.
Test [15] shares this target. Nature of the test: In vitro inhibitory activity against Glycinamide ribonucleotide transformylase (GAR Tfase) after 3 min at 25 uM; […].
Test [16] shares this target. Nature of the test: In vitro inhibitory activity against Glycinamide ribonucleotide transformylase (GAR Tfase+GAR) following 3 min pre-incubation at 250 uM concentration.
Test [17] shares this target. Nature of the test: In vitro inhibitory activity against Glycinamide ribonucleotide transformylase (GAR Tfase) after 30 min at 25 uM; Not active.
For test [18] the target is unchanged. Nature of the test: In vitro inhibitory activity against Glycinamide ribonucleotide transformylase (GAR Tfase+GAR) following 30 min pre-incubation at 250 uM concentration.
For test [19] the target is unchanged. Nature of the test: In vitro inhibitory activity against Glycinamide ribonucleotide transformylase (GAR Tfase) after 3 min at 25 uM.
Test [20] shares this target. Nature of the test: In vitro inhibitory activity against Glycinamide ribonucleotide transformylase (GAR Tfase) following 3 min pre-incubation at 250 uM concentration.
Test [21] shares this target. Nature of the test: In vitro inhibitory activity against Glycinamide ribonucleotide transformylase (GAR Tfase) after 30 min at 25 uM.
Test [22] has as its target T1, Bifunctional purine biosynthesis protein ATIC. Nature of the test: In vitro inhibitory activity against Aminoimidazole carboxamide ribonucleotide transformylase pre-incubated for 12 hr at 250 uM; Not active. The essentials:
as §1
Target sequence in this assay (P31939 whole entry, looked up): as the sequence (P31939 whole entry) above

The target of test [23] is T2, Trifunctional purine biosynthetic protein adenosine-3 (Homo sapiens). Nature of the test: In vitro inhibitory activity against Glycinamide ribonucleotide transformylase (GAR Tfase) after 1 hr at 25 uM; […].
The target is the same in test [24]. Nature of the test: In vitro inhibitory activity against Glycinamide ribonucleotide transformylase (GAR Tfase) after 6 hr at 250 uM; Not active.
Test [25] shares this target. Nature of the test: In vitro inhibitory activity against Glycinamide ribonucleotide transformylase (GAR Tfase) after 7 hr at 250 uM.

The source made the active and inactive calls. The rule behind the calls is not given here. A value given as a limit tells only on which side of the number the result lay.

What is called Ki is the dissociation constant of the complex between target and ligand, obtained from inhibition or displacement. Lower therefore signals a stronger hold on the target. In the case of `Nc1nc(O)c2cc(CN(Cc3ccc(F)c([N+](=O)[O-])c3)c3ccc(C(=O)NC(CCC(=O)O)C(=O)O)cc3)ccc2n1` (centres undefined), in test [1], the Ki is 17 µM.
Broadly, the IC50 is the concentration at which inhibition is half-maximal. By inhibition is commonly meant the change of the read-out against control, counted positive when it falls. Consider `Nc1nc(N)c(CCCNc2ccc([N+](=O)[O-])c(F)c2F)c(O)n1`, for which the IC50 in the test on CCRF-CEM [2] was determined as 68 µM; in the test with CCRF-CEM [3], 76 µM; in the test on CCRF-CEM [4], 76 µM; in the test on CCRF-CEM [5] it was 73 µM. The same molecule gave an inhibition in [6] of 59%. For the same molecule, the inhibition entry in test [7], in test [8] and in [9] was “inactive” in each case.
Turning to `Nc1nc(N)c(CCCNc2cc(F)c([N+](=O)[O-])cc2[N+](=O)[O-])c(O)n1`, the inhibition stood at 64% in [10]; 39% in test [11]; 58% in [12]; 56% in test [13]; 2% in [14]; 100% in test [16]. Moreover, the inhibition in test [18] amounted to 75%; in [19] it was 76%; in test [20], 76%; in test [21] it was 71%. The half-inhibitory concentration (IC50) in the test with CCRF-CEM [2] came to 1.1 µM; in the test with CCRF-CEM [3] it was 1 µM; with CCRF-CEM [4] it was 1 µM; in the test on CCRF-CEM [5], 1.2 µM. The inhibition result in [15] and in test [17] was “inactive” throughout.
On to `Nc1nc(N)c(CCNc2cc(F)c(F)cc2[N+](=O)[O-])c(O)n1`, for which the inhibition result in [22], in test [23], in [7] and in [8] was “inactive” in each case. Moreover, the IC50 is 43 µM in the test on CCRF-CEM [2], 55 µM in the test with CCRF-CEM [3], 37 µM with CCRF-CEM [4] and 58 µM in the test on CCRF-CEM [5].
`Nc1nc2ccc(CN(Cc3ccc([N+](=O)[O-])c(F)c3)c3ccc(C(=O)NC(CCC(=O)O)C(=O)O)cc3)cc2c(=O)[nH]1` (centres undefined) yielded an inhibitory constant (Ki) in test [1] of 52 µM. In other words, the double-digit micromolar range.
Consider `Nc1nc(N)c(CCCNc2cc(F)ccc2[N+](=O)[O-])c(O)n1`, for which the inhibition entry in test [22], in [7], in test [24] and in test [8] was “inactive” each time. Moreover, the IC50 with CCRF-CEM [2], with CCRF-CEM [3], in the test with CCRF-CEM [4] and with CCRF-CEM [5] was over 100 µM throughout. The values for the inhibition in test [25] and in test [20] were 64% and 86%, respectively.
